Data taken from EPA's CvTdb concentration-time database.
Values joined by “and” are separate entries in the source; they are usually repeats but may differ in a detail not shown here. Identical values can stand only once.

Columns and labels:
[1] = tested on: human; assay: concentration in blood after dosing; conditions: dosed: 1,2,4-trimethylbenzene, inhalation, duration: 2 hr
How it was run: (§1)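 Points were largely digitised from plot screenshots with WebPlotDigitizer or otherwise copied from tables, and they remain in the units each source reported. They come from published in vivo toxicokinetic studies and two structured collections. Sampling and analytical methods follow each source and were often not reported.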

[2] = tested on: human; assay: concentration in blood after dosing; negative times count back from the end of exposure; conditions: inhalation
How it was run: as §1

[3] = tested on: rat; assay: concentration in expired air after dosing; conditions: dosed: 1,1,2-trichloroethane, 501 ppm, inhalation, duration: 6 hr
[4] = tested on: rat; assay: concentration in expired air after dosing; conditions: dosed: 1,1,2-trichloroethane, 501 ppm, inhalation, duration: 6 hr; remark: listed apart in the source
[5] = tested on: rat; assay: concentration in plasma after dosing; conditions: dosed: propylparaben, oral, male, Wistar
[6] = tested on: human; assay: negative times count back from the end of exposure; conditions: dosed: toluene, 200 mg/m^3, inhalation, duration: 2 hr, male
How it was run: as §1

[7] = tested on: rat; assay: concentration in blood after dosing; conditions: dosed: octane, inhalation, duration: 2 hr, male, Fischer-344

Cc1ccc(C)c(C)c1 [1,2,4-trimethylbenzene]
concentration in blood [nM], [1]
Conditions | 0.1793 h | 0.2345 h | 0.5655 h | 0.5931 h | 1.503 h | 2.579 h | 3.572 h
2 ppm | – | 67.7 | 52.6 | – | – | – | –
25 ppm | 970 | – | – | 459 | 658 | 404 | 314

concentration in blood [nM], [2], dosed: 1,2,4-trimethylbenzene, duration: 2 hr
Conditions | 2 ppm | 25 ppm
0.1241 h | 249 | –
0.1793 h | – | 3640
0.2345 h | 237 | –
0.2621 h | – | 3110
0.5655 h | 164 | 2420
0.9793 h | 87.2 | –
1.062 h | – | 1610
1.476 h | 95.1 | –
1.531 h | – | 1360
1.972 h | – | 989
2.524 h | 75.3 | 863
2.966 h | 51.5 | –
3.186 h | – | 790
3.517 h | – | 683
3.959 h | – | 614
11.99 h | – | 171
21.97 h | – | 134
248 s | 288 | 4170

concentration in blood [nM], [2], dosed: 1,2,4-trimethylbenzene, duration: 2 hr, during exposure
Conditions | 2 ppm | 25 ppm
-248 s | – | 7990
-50 s | 552 | –
-1.917 h | – | 2540
-1.89 h | 147 | –
-1.752 h | – | 3540
-1.724 h | 231 | –
-1.476 h | 291 | 4460
-1.255 h | – | 6030
-1.228 h | 327 | –
-1.007 h | – | 6090
-0.9793 h | 409 | –
-0.7862 h | – | 6910
-0.731 h | 433 | –
-0.4828 h | 516 | –
-0.4552 h | – | 7540
-0.2897 h | – | 7180
-0.2345 h | 506 | –

ClCC(Cl)Cl [1,1,2-trichloroethane]
concentration in expired air [ng/mL]
Conditions | [3] | [4]
0.1604 h | – | 149
0.3009 h | – | 215
0.4836 h | 248 | 275
0.7365 h | 321 | 258
0.9895 h | 250 | 331
1.495 h | 233 | 272
2.493 h | 201 | –
2.507 h | – | 253
3.491 h | 225 | –
3.505 h | – | 180
3.996 h | 197 | 164
4.488 h | 185 | –
4.502 h | – | 139
4.98 h | 134 | 152
6.498 h | 67.1 | 75.2
6.989 h | 42.2 | 51.8
7.481 h | 36.1 | –
7.495 h | – | 24.6
7.987 h | 21.3 | 14.7
8.985 h | 11.1 | 6.7
9.996 h | 3.53 | 5.67
10.98 h | 2.46 | 3.53
13 min | 204 | –
223 s | 110 | –

CCCOC(=O)c1ccc(O)cc1 [propylparaben]
concentration in plasma [ng/mL], [5]
Conditions | 0.2504 h | 0.5008 h | 0.9984 h | 1.002 h | 2 h | 2.003 h | 4 h | 4.003 h | 297 s
3 mg/kg | 871 | 280 | – | 88.4 | 82.5 | – | – | – | 495
10 mg/kg | 3140 | 1720 | 466 | – | 271 | – | 23.6 | – | 1790
100 mg/kg | 8510 | 7830 | 4220 | – | 2980 | – | 495 | – | 8610
1000 mg/kg | 14100 | 17200 | – | 11500 | – | 9040 | – | 6390 | 15900

CN1CCCC1=O [N-methyl-2-pyrrolidone]
[2], dosed: N-methyl-2-pyrrolidone, male
Conditions | concentration in blood [ng/mL]
0 h, 10 mg/m^3, duration: 8 hr | 470
0.8235 h, 53 mg/m^3, duration: 8 hr | 2010
0.9269 h, 80 mg/m^3, duration: 6 hr 10min | 942
0.9412 h, 10 mg/m^3, duration: 8 hr | 503
0.9412 h, 24 mg/m^3, duration: 8 hr | 701
0.986 h, 10 mg/m^3, duration: 6 hr 10min | 194
0.986 h, 40 mg/m^3, duration: 6 hr 10min | 412
1.824 h, 24 mg/m^3, duration: 8 hr | 492
1.824 h, 53 mg/m^3, duration: 8 hr | 1300
1.882 h, 10 mg/m^3, duration: 8 hr | 244
1.932 h, 10 mg/m^3, duration: 6 hr 10min | 153
1.932 h, 80 mg/m^3, duration: 6 hr 10min | 723
2.109 h, 40 mg/m^3, duration: 6 hr 10min | 346
3.765 h, 10 mg/m^3, duration: 8 hr | 139
3.765 h, 24 mg/m^3, duration: 8 hr | 277
3.765 h, 53 mg/m^3, duration: 8 hr | 757
3.823 h, 40 mg/m^3, duration: 6 hr 10min | 253
3.823 h, 80 mg/m^3, duration: 6 hr 10min | 516
4.06 h, 10 mg/m^3, duration: 6 hr 10min | 146
7.882 h, 53 mg/m^3, duration: 8 hr | 305
7.941 h, 24 mg/m^3, duration: 8 hr | 189
8 h, 10 mg/m^3, duration: 8 hr | 123
18.01 h, 80 mg/m^3, duration: 6 hr 10min | 92.6
18.25 h, 40 mg/m^3, duration: 6 hr 10min | 18.6
18.6 h, 10 mg/m^3, duration: 6 hr 10min | 55.7
19.88 h, 53 mg/m^3, duration: 8 hr | 91.4
19.94 h, 10 mg/m^3, duration: 8 hr | 85.9
19.94 h, 24 mg/m^3, duration: 8 hr | 63.9
145 s, 80 mg/m^3, duration: 6 hr 10min | 1530

[2], dosed: N-methyl-2-pyrrolidone, male, during exposure
Conditions | concentration in blood [ng/mL]
-281 s, 40 mg/m^3, duration: 6 hr 10min | 645
-212 s, 24 mg/m^3, duration: 8 hr | 806
-212 s, 53 mg/m^3, duration: 8 hr | 2610
-68 s, 10 mg/m^3, duration: 6 hr 10min | 308
-4.118 h, 53 mg/m^3, duration: 8 hr | 1610
-4 h, 10 mg/m^3, duration: 8 hr | 342
-4 h, 24 mg/m^3, duration: 8 hr | 971
-3.211 h, 80 mg/m^3, duration: 6 hr 10min | 963
-3.034 h, 10 mg/m^3, duration: 6 hr 10min | 182
-3.034 h, 40 mg/m^3, duration: 6 hr 10min | 449

O=C(O)CNC(=O)c1ccccc1 [hippuric acid]
[6]
Conditions | amount in urine after dosing [µmol/min]
3.981 h | 2.61
7.978 h | 0.699
12.06 h | 0.451
20.04 h | 0.258

Conditions | amount in urine after dosing [µmol/min]
[6], -49 s, during exposure | 4.88

CCCCOCCO [2-butoxyethanol]
[2], dosed: 2-butoxyethanol, 20 ppm, duration: 2 hr
Conditions | concentration in blood [nM]
0.1474 h | 4330
0.3298 h | 3310
0.4842 h | 3420
0.6526 h | 2200
1.004 h | 1410
1.326 h | 1000
1.663 h | 1090
1.986 h | 987
25 s | 7200
227 s | 4220

[2], dosed: 2-butoxyethanol, 20 ppm, duration: 2 hr, during exposure
Conditions | concentration in blood [nM]
-1.916 h | 2830
-1.832 h | 2770
-1.677 h | 4530
-1.34 h | 5020
-1.018 h | 7010
-0.6807 h | 7200
-0.3438 h | 7400

CCCCCCCC [octane]
concentration in blood, [7]
Conditions | 0.1291 h | 0.3815 h | 0.705 h | 171 s | 183 s
1000 ppm | 3810 ng/mL and 4510 ng/mL | 1730 ng/mL and 2020 ng/mL | 777 ng/mL and 960 ng/mL | 5730 ng/mL and 7180 ng/mL | –
5000 ppm | – | – | – | – | 30200 ng/mL and 25900 ng/mL and 22800 ng/mL

ClC=C(Cl)Cl [trichloroethene]
[2], dosed: trichloroethene, 100 ppmv, duration: 240 min, male
Conditions | concentration in blood [ng/mL]
0.2522 h | 634
0.3977 h | 426
0.9604 h | 198
1.911 h | 112
4.055 h | 4.16

[2], dosed: trichloroethene, 100 ppmv, duration: 240 min, male, during exposure
Conditions | concentration in blood [ng/mL]
-226 s | 1170
-175 s | 1170
-3.513 h | 588
-3.022 h | 851
-2.029 h | 1100
-1.031 h | 1040
